Experimental data published in ChEMBL document CHEMBL1121721 (J Med Chem, 1981).

Tests used:
Mu-type opioid receptor = Mu-type opioid receptor (Cavia porcellus, UniProt P97266); assay: Inhibitory potency against Opioid receptor mu 1 in longitudinal muscle preparation of guinea pig ileum; assay type: tissue-based
Procedure, shortened: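 Guinea pig ileum was electrically stimulated to contract, and inhibition was measured at six concentrations per compound, with six to eight assays each. Methionine-enkephalin served as the internal standard in every assay. IC50 was obtained by regression analysis.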

Mus musculus [1] = assay: Analgesic activity of compound (1.98 nM) in mice after icv administration; assay type: functional
Procedure, shortened: (§1)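 Swiss mice (20–22 g) got icv injections of compound freshly dissolved in saline, in a constant 5 μL. Hind-paw lick latency on a 65 ± 1 °C hot plate was read 15 min after injection. Animals with control latency above 9 s were rejected. Values are mean ± SEM, with n per group.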

Mus musculus [2] = species: Mus musculus; assay: Relative potency of compound verses morphine for analgesic activity in mice; assay type: functional
[3] = target: Delta-type opioid receptor (Mus musculus, UniProt P32300); assay: Inhibitory potency against delta Opioid receptor delta 1 in longitudinal muscle preparation of mouse vas deferens
[4] = Ratio of IC50 evaluated in GPI to MVD; assay type: functional
Procedure, shortened: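 IC50 values were determined on electrically stimulated guinea pig ileum and on mouse vas deferens. Each used six concentrations with six to eight assays each, methionine-enkephalin as internal standard, and regression analysis. The ratio is GPI IC50 over MVD IC50.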

Mus musculus [5] = assay: Analgesic activity of compound (1.46+diprenorphine) in mice after icv administration; assay type: functional
Procedure, shortened: (§2)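 Swiss mice (20–22 g) got naloxone 1 mg/kg sc or diprenorphine 0.5 mg/kg sc 15 min before icv compound, given in saline in a constant 5 μL. Hind-paw lick latency on a 65 ± 1 °C hot plate was read 15 min after icv injection. Mice with control latency over 9 s were excluded. Values are mean ± SEM, with n.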

Mus musculus [6] = assay: Analgesic activity of compound (1.46+naloxone) in mice after icv administration; assay type: functional; procedure, shortened: as §2
Mus musculus [7] = assay: Analgesic activity of compound (1.46 nM) in mice after icv administration; assay type: functional; procedure, shortened: as §1
Mus musculus [8] = assay: Analgesic activity of compound (2.66 nM) in mice after icv administration; assay type: functional; procedure, shortened: as §1
Mus musculus [9] = assay: Analgesic activity of compound (1.45 nM) in mice after icv administration; assay type: functional; procedure, shortened: as §1
Mus musculus [10] = assay: Analgesic activity of compound (1.48 nM) in mice after icv administration; assay type: functional; procedure, shortened: as §1

Chain of Delta-type opioid receptor (P32300 whole entry): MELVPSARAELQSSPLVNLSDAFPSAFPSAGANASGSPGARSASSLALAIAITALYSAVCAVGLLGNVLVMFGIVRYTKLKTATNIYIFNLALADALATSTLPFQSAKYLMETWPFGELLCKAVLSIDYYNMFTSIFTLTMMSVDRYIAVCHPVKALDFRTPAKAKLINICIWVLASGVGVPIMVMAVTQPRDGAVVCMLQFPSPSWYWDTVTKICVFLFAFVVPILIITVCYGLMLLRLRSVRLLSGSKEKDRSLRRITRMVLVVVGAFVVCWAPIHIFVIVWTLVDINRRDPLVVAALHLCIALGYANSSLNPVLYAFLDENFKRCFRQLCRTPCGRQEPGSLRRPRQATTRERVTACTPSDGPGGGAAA
Chain of Mu-type opioid receptor (P97266 whole entry): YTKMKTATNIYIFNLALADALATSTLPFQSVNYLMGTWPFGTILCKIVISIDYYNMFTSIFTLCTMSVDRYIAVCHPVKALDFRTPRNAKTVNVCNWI

Compound | IC50 (Mu-type opioid receptor) | Relative potency (Mus musculus [2]) | IC50 [3] | Ratio [4] | further results
CSCC[C@H](NC(=O)[C@H](Cc1ccccc1)NC(=O)CNC(=O)CNC(=O)[C@@H](N)Cc1ccc(O)cc1)C(=O)O | 200 nM |  |  |  | 
CC(C)CC(C)NC(=O)CNC(=O)[C@H](C)NC(=O)[C@@H](N)Cc1ccc(O)cc1 (stereo not given in full) | 182 nM | 1 | 1220 nM | 0.15 | Hind-paw lick latency time (Mus musculus [1]): 25 s
CC(C)C[C@H](NC(=O)[C@H](Cc1ccccc1)NC(=O)CNC(=O)[C@H](CO)NC(=O)[C@@H](N)Cc1ccc(O)cc1)C(=O)N[C@H](C(=O)O)[C@@H](C)O | 360 nM |  |  |  | Hind-paw lick latency time (Mus musculus [5]): 6.6 s; Hind-paw lick latency time (Mus musculus [6]): 10.5 s; Hind-paw lick latency time (Mus musculus [7]): 32.6 s
C[C@H](NC(=O)[C@@H](N)Cc1ccc(O)cc1)C(=O)NCC(=O)N(C)[C@@H](Cc1ccccc1)C(=O)N[C@@H](CC[S+](C)[O-])C(=O)O (stereo not given in full) | 7.2 nM | >100 | 15.7 nM | 0.46 | 
CC(C)C[C@@H](NC(=O)[C@H](Cc1ccccc1)NC(=O)CNC(=O)[C@@H](C)NC(=O)[C@@H](N)Cc1ccc(O)cc1)C(=O)O [DADLE] | 47.8 nM |  |  |  | 
CN1CC[C@]23c4c5ccc(O)c4O[C@H]2[C@@H](O)C=C[C@H]3[C@H]1C5 [MORPHINE] |  |  |  |  | Hind-paw lick latency time (Mus musculus [8]): 25.2 s
H-YAGFMT-OH | 240 nM | 2 | 1.09 nM | 220 | Hind-paw lick latency time (Mus musculus [9]): 29.3 s
H-YGGFMT-OH | 380 nM | >0.1 | 6.1 nM | 62 | Hind-paw lick latency time (Mus musculus [10]): 6.5 s
H-YMGFP-NH2 | 21.9 nM | 25 | 23.1 nM | 0.95 | 
